Results published in ChEMBL document CHEMBL6078712, “Triterpenoid phthalimides as selective anti-cancer agents targeting mitochondrial apoptosis” (Eur J Med Chem, 2025).
The source made the active and inactive calls. No cut-off for these calls is given here.

Tests used:
CCRF-CEM [1] = assay: Induction of apoptosis in human CCRF-CEM cells assessed as viable cells at 5 times IC50 incubated for 24 hrs by Annexin V-FITC and PI staining based flow cytometric analysis (reference value: 97.4 %); format: functional
How it was run: (§1)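 Washed in Ca2+-containing binding buffer, then stained 15 min at room temperature in the dark with Annexin V-FITC and propidium iodide (PI at half the kit-recommended level). Read at once by flow cytometry with a 488 nm laser, ≥10,000 cells. Debris excluded; quadrants viable, early apoptotic, late apoptotic/necrotic, necrotic. Three independent experiments.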

CCRF-CEM [2] = assay: Induction of cell cycle arrest in human CCRF-CEM cells assessed as downregulation of Cyclin A expression at 5 times IC50 incubated for 24 hrs by Western blotting analysis; format: functional, cell-based
How it was run: (§2)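 30 µg protein per lane on SDS-PAGE, transferred to nitrocellulose, blocked in 5 % BSA/TBS-Tween. Primary antibodies overnight at 4 °C (Akt, P-Akt Ser473, STAT-3, caspase-3, PARP, cyclin D, cyclin A, Bcl-xL, Bak, Bid, Bim), then HRP secondary and ECL detection. GAPDH as loading control.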

U2OS = assay: Cytotoxicity against human U2OS cells assessed as inhibition of cell growth incubated for 72 hrs by MTS assay; format: functional, cell-based
How it was run: (§3)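 MTS assay on eight human cancer lines and two non-tumour fibroblast lines. IC50 is the concentration that inhibits cell growth by 50 %. SD typically up to 15 % of the mean.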

[3] = Stability in human plasma assessed as compound remaining at 2 uM incubated for 60 mins by RF-MS analysis; format: ADME, cell-free; conditions: read-out: Stability
How it was run: (§4)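 Human plasma stability, plasma protein binding and liver microsome stability, each run in triplicate. Error deviations below 10 %.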

[4] = Stability in human plasma assessed as compound remaining at 2 uM incubated for 120 mins by RF-MS analysis; format: ADME, cell-free; conditions: read-out: Stability; how it was run: as §4
[5] = Cytotoxicity against human K562-Tax cells assessed as inhibition of cell growth incubated for 72 hrs by MTS assay; format: functional, cell-based; how it was run: as §3
K562 = assay: Cytotoxicity against human K562 cells assessed as inhibition of cell growth incubated for 72 hrs by MTS assay; format: functional, cell-based; conditions: K562, 72 h; how it was run: as §3
CCRF-CEM [6] = assay: Inhibition of RNA synthesis in human CCRF-CEM cells at 1 times IC50 incubated for 24 hrs by BrU incorporation based flow cytometry; format: functional
How it was run: (§5)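 Fixed in 1 % paraformaldehyde/0.05 % NP-40 (15 min at room temperature, then 4 °C overnight). Stained with cross-reacting anti-BrdU plus FITC secondary (45 min each), then PI/RNase A. Flow cytometry; % BrU-positive cells.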

[7] = Metabolic stability in human liver microsomes assessed as parent compound remaining at 2 uM incubated for 15 mins in presence of NADPH by RF-MS analysis; format: ADME, Microsome; conditions: read-out: Stability; how it was run: as §4
CCRF-CEM [8] = assay: Cytotoxicity against human CCRF-CEM cells assessed as inhibition of cell growth incubated for 72 hrs by MTS assay; format: functional, cell-based; how it was run: as §3
HCT 116 TP53(-/-) = assay: Cytotoxicity against human HCT116-p53-null cells assessed as inhibition of cell growth incubated for 72 hrs by MTS assay; format: functional, cell-based; how it was run: as §3
CCRF-CEM [9] = assay: Induction of apoptosis in human CCRF-CEM cells assessed as upregulation of BID expression at 1 to 5 times IC50 incubated for 24 hrs by Western blotting analysis; format: functional, cell-based; how it was run: as §2
CCRF-CEM [10] = assay: Induction of apoptosis in human CCRF-CEM cells assessed as necrotic cells at 1 times IC50 incubated for 24 hrs by Annexin V-FITC and PI staining based flow cytometric analysis (reference value: 0.4 %); format: functional; how it was run: as §1
CCRF-CEM [11] = assay: Induction of apoptosis in human CCRF-CEM cells assessed as late apoptotic cells at 5 times IC50 incubated for 24 hrs by Annexin V-FITC and PI staining based flow cytometric analysis (reference value: 0.4 %); format: functional; how it was run: as §1
CCRF-CEM [12] = assay: Induction of apoptosis in human CCRF-CEM cells assessed as early apoptotic cells at 5 times IC50 incubated for 24 hrs by Annexin V-FITC and PI staining based flow cytometric analysis (reference value: 2.1 %); format: functional; how it was run: as §1
CCRF-CEM [13] = assay: Induction of apoptosis in human CCRF-CEM cells assessed as necrotic cells at 5 times IC50 incubated for 24 hrs by Annexin V-FITC and PI staining based flow cytometric analysis (reference value: 0.4 %); format: functional; how it was run: as §1
CCRF-CEM [14] = assay: Induction of apoptosis in human CCRF-CEM cells assessed as downregulation of BCL-XL expression at 5 times IC50 incubated for 24 hrs by Western blotting analysis; format: functional, cell-based; how it was run: as §2
HCT-116 = assay: Cytotoxicity against human HCT-116 cells assessed as inhibition of cell growth incubated for 72 hrs by MTS assay; format: functional, cell-based; conditions: HCT-116, 72 h; how it was run: as §3
CCRF-CEM [15] = assay: Induction of apoptosis in human CCRF-CEM cells assessed as viable cells at 1 times IC50 incubated for 24 hrs by Annexin V-FITC and PI staining based flow cytometric analysis (reference value: 97.4 %); format: functional; how it was run: as §1
CCRF-CEM [16] = assay: Induction of apoptosis in human CCRF-CEM cells assessed as early apoptotic cells at 1 times IC50 incubated for 24 hrs by Annexin V-FITC and PI staining based flow cytometric analysis (reference value: 2.1 %); format: functional; how it was run: as §1
[17] = Stability in human plasma assessed as compound remaining at 2 uM incubated for 15 mins by RF-MS analysis; format: ADME, cell-free; conditions: read-out: Stability; how it was run: as §4
Mitochondrial membrane = assay: Induction of mitochondrial membrane potential depolarization in human CCRF-CEM cells assessed as fold increase in fluorescence intensity incubated for 24 hrs by JC-1 staining based flow cytometry; format: cell membranes
CCRF-CEM [18] = assay: Inhibition of RNA synthesis in human CCRF-CEM cells at 5 times IC50 incubated for 24 hrs by BrU incorporation based flow cytometry; format: functional; how it was run: as §5
CCRF-CEM [19] = assay: Induction of apoptosis in human CCRF-CEM cells assessed as upregulation of BIM expression at 1 to 5 times IC50 incubated for 24 hrs by Western blotting analysis; format: functional, cell-based; how it was run: as §2
[20] = Stability in human plasma assessed as compound remaining at 2 uM incubated for 30 mins by RF-MS analysis; format: ADME, cell-free; conditions: read-out: Stability; how it was run: as §4
CCRF-CEM [21] = assay: Inhibition of DNA synthesis in human CCRF-CEM cells at 5 times IC50 incubated for 24 hrs by BrdU incorporation based flow cytometry; format: functional
How it was run: (§6)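 Fixed in ice-cold 70 % ethanol, DNA denatured in 2 M HCl for 30 min, neutralised with borax. Stained with anti-BrdU plus FITC secondary, then PI/RNase A for 1 h. Flow cytometry; % BrdU-positive cells.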

[22] = Cytotoxicity against human MRC5 cells assessed as inhibition of cell growth incubated for 72 hrs by MTS assay; format: toxicity, cell-based; how it was run: as §3
CEM-DNR = assay: Cytotoxicity against human CEM-DNR cells assessed as inhibition of cell growth incubated for 72 hrs by MTS assay; format: functional, cell-based; how it was run: as §3
[23] = Metabolic stability in human liver microsomes assessed as parent compound remaining at 2 uM incubated for 30 mins in presence of NADPH by RF-MS analysis; format: ADME, Microsome; conditions: read-out: Stability; how it was run: as §4
CCRF-CEM [24] = assay: Induction of apoptosis in human CCRF-CEM cells assessed as late apoptotic cells at 1 times IC50 incubated for 24 hrs by Annexin V-FITC and PI staining based flow cytometric analysis (reference value: 0.4 %); format: functional; how it was run: as §1
[25] = Metabolic stability in human liver microsomes assessed as parent compound remaining at 2 uM incubated for 60 mins in presence of NADPH by RF-MS analysis; format: ADME, Microsome; conditions: read-out: Stability; how it was run: as §4
CCRF-CEM [26] = assay: Inhibition of DNA synthesis in human CCRF-CEM cells at 1 times IC50 incubated for 24 hrs by BrdU incorporation based flow cytometry; format: functional; how it was run: as §6
[27] = Cytotoxicity against human BJ cells assessed as inhibition of cell growth incubated for 72 hrs by MTS assay; format: toxicity, cell-based; how it was run: as §3
A549 = assay: Cytotoxicity against human A549 cells assessed as inhibition of cell growth incubated for 72 hrs by MTS assay; format: functional, cell-based; conditions: A549, 72 h; how it was run: as §3
[28] = Plasma protein binding in human assessed as fraction bound at 10 uM incubated for 4 hrs by rapid equilibrium dialysis based RF-MS analysis; format: ADME, cell-free; conditions: read-out: PPB (converted); how it was run: as §4

remaining at 1 h, 2 µM [3]: 100%
remaining at 2 h, 2 µM [4]: 89%
remaining at 0.25 h, 2 µM [7]: 92%
remaining at 0.25 h, 2 µM [17]: 96%
Activity (Mitochondrial membrane): Dose-dependent-effect
remaining at 0.5 h, 2 µM [20]: 95%
remaining at 0.5 h, 2 µM [23]: 87%
remaining at 1 h, 2 µM [25]: 79%
fraction unbound at 4 h, 10 µM [28]: 0.231
Structure (SMILES): CC1(C)[C@@H](O)CC[C@]2(C)[C@H]3CC[C@@H]4[C@H]5[C@H](c6cc7c(c(-c8ccccc8)c6)C(=O)N(c6ccccc6)C7=O)CC[C@]5(C(=O)O)CC[C@@]4(C)[C@]3(C)CC[C@@H]12
Activity (CCRF-CEM [1]): 90.4%
Activity (CCRF-CEM [2]): Active
IC50 (U2OS): 25.9 µM
IC50 [5]: 23.1 µM
IC50 (K562): > 50 µM
inhibition (INH) (CCRF-CEM [6]): 28.4%
IC50 (CCRF-CEM [8]): 5.18 µM
IC50 (HCT 116 TP53(-/-)): > 50 µM
Activity (CCRF-CEM [9]): Active
Activity (CCRF-CEM [10]): 0%
Activity (CCRF-CEM [11]): 4.5%
Activity (CCRF-CEM [12]): 5.1%
Activity (CCRF-CEM [13]): 0%
Activity (CCRF-CEM [14]): Active
IC50 (HCT-116): 29.4 µM
Activity (CCRF-CEM [15]): 90.7%
Activity (CCRF-CEM [16]): 5.4%
inhibition (INH) (CCRF-CEM [18]): 16.1%
Activity (CCRF-CEM [19]): Active
inhibition (INH) (CCRF-CEM [21]): 37.8%
IC50 at 72 h [22]: > 50 µM
IC50 (CEM-DNR): 20 µM
Activity (CCRF-CEM [24]): 3.9%
inhibition (INH) (CCRF-CEM [26]): 35.2%
IC50 at 72 h [27]: > 50 µM
IC50 (A549): > 50 µM
